# Results from PubChem BioAssay.
# The source made the active and inactive calls.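 The calls were made as follows, unless noted: active = inhibition of the reporter signal at or above 50%; inactive = inhibition below 50%.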
# Experiments:
# [1] = inhibitors of TNFa-induced NFkB p65 translocation, primary screen, imaging, HUVEC, MLSMR starter and 10KST1 sets (AID 438;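 active = inhibition above 20% together with a positive visual image hit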;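 also: compound added about 3h40 before a 20 min TNFalpha stimulation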;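 as to inhibition: signal is the nuclear over cytoplasmic p65 intensity ratio per well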); conditions: HUVEC TNFa-induced p65 nuclear translocation; cell count: measured here: nuclei count (cytotoxicity indicator), at 2.08 µM; inhibition: at 2 µM, stronger effect = higher value, 0% TNFa-plus-vehicle, 100% no-TNFa wells
# [2] = reduction of polyQ htt aggregates in cells – imaging, exon1htt(103Q)mCFP cells, high-content imaging, primary screen (AID 483;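 active = visual image review flags a hit and inhibition of aggregation exceeds 20%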;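 also: compound exposure lasted 3 days before fixation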;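 as to nuclei count: percent of the per-plate median nuclei count of sample wells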); conditions: exon1htt(103Q)mCFP cell line, aggregate imaging, at 2 µM; inhibition of aggregation: stronger effect = higher value; nuclei count: measured here: cell count, toxicity
# [3] = endothelial E-selectin expression blockers – imaging, HUVEC, immunofluorescence, MLSMR starter and 10KST1 sets, primary screen (AID 487;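 active = visually confirmed hit in the image check and inhibition above 20%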;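 as to inhibition: signal is fraction of cell area covered by stained E-selectin grains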;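 as to nuclei count: 100% = median nuclei count of all wells on the same plate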); conditions: HUVEC TNFalpha-induced E-selectin immunofluorescence imaging, at 2 µM; inhibition: stronger effect = higher value; nuclei count: measured here: cell number, toxicity
# [4] = target: Voltage-gated potassium channel subunit beta-2 (Rattus norvegicus) (UniProt P62483); test: inhibitors of rat Kvbeta2 reductase activity – biochemical, NADPH fluorescence, primary screen (AID 622;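 active = fluorescence slope higher than the sample average by over 3 SD, cut at about -0.22 in these data, passing the limit was not always enough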;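 also: slope of raw intensity against log time taken from 70 to 1610 s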); conditions: recombinant KvBeta, 4-cyanobenzaldehyde reduction, at 10 µM, stronger effect = higher value
# Voltage-gated potassium channel subunit beta-2 (Rattus norvegicus), sequence (P62483 whole entry, looked up): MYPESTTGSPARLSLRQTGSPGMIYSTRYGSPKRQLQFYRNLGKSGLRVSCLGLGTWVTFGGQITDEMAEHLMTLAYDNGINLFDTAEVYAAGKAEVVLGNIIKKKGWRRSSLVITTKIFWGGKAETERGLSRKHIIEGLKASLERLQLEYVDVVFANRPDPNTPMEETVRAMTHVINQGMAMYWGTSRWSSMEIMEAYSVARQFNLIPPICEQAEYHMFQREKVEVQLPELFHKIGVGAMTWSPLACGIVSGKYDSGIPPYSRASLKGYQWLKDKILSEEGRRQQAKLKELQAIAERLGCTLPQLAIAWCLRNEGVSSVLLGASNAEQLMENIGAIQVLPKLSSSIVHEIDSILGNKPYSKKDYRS
# [5] = target: Voltage-gated potassium channel subunit beta-2 (Rattus norvegicus) (UniProt P62483); test: enhancers of rat Kvbeta2 NADPH turnover – biochemical, NADPH fluorescence, primary screen (AID 623;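 active = NADPH fluorescence slope more negative than the mean of all samples by about 3 SD, 99.7% confidence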;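 also: fluorescence intensity change per second fitted from 20 to 320 s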); conditions: Recombinant KvBeta, NADPH fluorescence decrease slope, 10 min; at 10 µM; stronger effect = lower value
# [6] = target: Alpha-2C adrenergic receptor (Homo sapiens) (UniProt P18825); test: compounds altering alpha2C-coupled GIRK flux – cell-based, HEK293 alpha2C/GIRK1/2, thallium flux, primary screen (AID 624;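 active = fluorescence slope after compound addition differing from the mean of all screened samples at 99.7% confidence, in either direction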;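 also: slope of fluorescence ratio to pre-addition baseline per second over 15 to 24 s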); conditions: thallium flux BTC fluorescence, at 10 µM, actives lie on both sides
# Alpha-2C adrenergic receptor (Homo sapiens), sequence (P18825 whole entry, looked up): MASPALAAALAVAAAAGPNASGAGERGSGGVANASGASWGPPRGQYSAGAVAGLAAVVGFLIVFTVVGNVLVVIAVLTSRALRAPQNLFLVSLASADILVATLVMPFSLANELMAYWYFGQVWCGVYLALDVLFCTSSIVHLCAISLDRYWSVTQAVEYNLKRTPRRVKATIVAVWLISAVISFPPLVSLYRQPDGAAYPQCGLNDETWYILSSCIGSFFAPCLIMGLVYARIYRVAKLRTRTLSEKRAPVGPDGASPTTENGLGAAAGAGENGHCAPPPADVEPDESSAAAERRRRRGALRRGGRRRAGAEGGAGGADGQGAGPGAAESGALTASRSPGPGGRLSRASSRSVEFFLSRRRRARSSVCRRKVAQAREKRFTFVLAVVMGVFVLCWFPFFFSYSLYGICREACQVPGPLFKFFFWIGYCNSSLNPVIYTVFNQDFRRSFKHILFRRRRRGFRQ
# [7] = inhibitors of larval lipid processing in zebrafish, primary screen, whole organism, PED6 fluorescence, gall bladder and intestine (AID 686;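 active = a full or partial loss of lipid-probe fluorescence in the fish gall bladder, intestine or both, judged by eye; inactive = no fluorescence loss, or compound toxic to the fish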;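 also: larvae 5 to 7 days old with five fish per well; signal comes from phospholipase A2 cleavage of quenched PED6 carried via bile; overnight exposure to compound and PED6 before scoring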); conditions: Zebrafish larvae PED6 lipid processing, fluorescence scoring; screened at 20 µM (by protocol)
# Summary of the method: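 System: live zebrafish larvae aged 5-7 days, whole organism; measure: graded gall bladder and intestinal fluorescence inhibition per well; incubation: overnight exposure; reagent: ingested quenched lipid PED6 at 100 nM; signal: By-eye fluorescence microscopy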
# [8] = blockers of RIG-like receptor reporter activation – cell-based, Sendai virus stimulus, luciferase, 10K MLSCN set, TLR/RLR signaling modifier project, primary screen (AID 602276;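 active = inhibition at or above 50% at 10 µM; inactive = inhibition below 50%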;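 also: firefly luciferase from ISG56 promoter only with Renilla not read in this screen; 0% = Sendai virus plus DMSO and 100% = medium plus DMSO without virus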); conditions: HEK293 RL24 IRF3 luciferase reporter, at 10 µM, stronger effect = higher value
# [9] = TLR3 IRF3 reporter activation blockers – cell-based, poly I:C stimulus, luciferase, 10K MLSCN set, primary screen (AID 602277); conditions: HEK293-TLR3 RL24 IRF3 luciferase reporter, at 10 µM, stronger effect = higher value
SMILES,cell count [1],inhibition [1],inhibition of aggregation [2],nuclei count [2] [%],inhibition [3],nuclei count [3] [%],fluorescence slope [4],NADPH fluorescence slope [5],slope [6],outcome [7],inhibition [8],inhibition [9]
COc1cc(NC(=O)Nc2cccc(C(C)=O)c2)cc(OC)c1OC,674,-9.3% (inactive),-22% (inactive),99.7,-136% (inactive),97.7,-0.438 (inactive),-4.1e-05 (inactive),0.00508 (inactive),inactive,14% (inactive),12.9% (inactive)
O=C(Nc1nnc(C2CCCC2)s1)C1CCN(S(=O)(=O)c2ccc(Cl)cc2)CC1,349,0% (inactive),18.7% (inactive),85.1,-83.1% (inactive),104,-0.345 (inactive),-1.7e-05 (inactive),0.00671 (inactive),inactive,13.4% (inactive),6.21% (inactive)
COc1ccc(CN(C(=O)CN2C(=O)COc3ccccc32)C2CCCC2)c(OC)c1,658,-3.5% (inactive),-4.6% (inactive),102,4.9% (inactive),104,-0.435 (inactive),-6.2e-05 (inactive),0.00491 (inactive),inactive,21.9% (inactive),26.4% (inactive)
Cc1occc1C(=O)Nc1ccc(S(=O)(=O)N2CCN(C)CC2)cc1,318,1% (inactive),-23.8% (inactive),95.5,-42.1% (inactive),107,-0.44 (inactive),-1.3e-05 (inactive),0.00548 (inactive),inactive,15.9% (inactive),16.1% (inactive)
Cc1cnc(C(=O)Nc2ccccc2-n2cccc2)cn1,426,6% (inactive),-9.1% (inactive),107,-157% (inactive),115,-0.379 (inactive),-5.7e-05 (inactive),0.00535 (inactive),inactive,-12.6% (inactive),0.535% (inactive)
COc1ccc(CSCCN)cc1Cl,431,-3.8% (inactive),-22.4% (inactive),104,27.2% (inactive),107,-0.4 (inactive),-9.7e-05 (inactive),0.00556 (inactive),inactive,-7.54% (inactive),-8.95% (inactive)
Cc1cc(NC(=O)CS(=O)(=O)c2cn(Cc3ccccc3Cl)c3ccccc23)no1,767,-27.1% (inactive),0.3% (inactive),98.5,67.2% (active),83.3,-0.323 (inactive),-2.3e-05 (inactive),0.00422 (inactive),inactive,7.87% (inactive),2.26% (inactive)
CN(Cc1ccc(-n2cccn2)cc1)C(=O)c1cnn2c1NC(c1ccco1)CC2C(F)(F)F (centres undefined),326,9.3% (inactive),-30.3% (inactive),115,-100% (inactive),120,-0.509 (inactive),-4e-05 (inactive),0.00457 (inactive),inactive,8.13% (inactive),5.75% (inactive)
Cc1cc(NC(=O)CSc2nc(C3CC3)nc3sc4c(c23)CCC(C)C4)no1 (centres undefined),321,-1.3% (inactive),0.7% (inactive),75.3,-43% (inactive),113,-0.394 (inactive),-5.2e-05 (inactive),0.00786 (inactive),inactive,-13.4% (inactive),-24.3% (inactive)
O=C(CN(Cc1ccc(F)cc1)C(=O)c1ccco1)NCc1ccc(F)cc1,357,6.8% (inactive),7% (inactive),90.9,-382% (inactive),130,-0.359 (inactive),-3.4e-05 (inactive),0.00584 (inactive),inactive,14.4% (inactive),21.2% (inactive)
CCOc1ccc(NS(=O)(=O)c2cc(Cl)ccc2OC)cc1,279,-4.2% (inactive),19.4% (inactive),95.4,-147% (inactive),129,-0.282 (inactive),1.3e-05 (inactive),0.00586 (inactive),inactive,14.5% (inactive),21% (inactive)
CCC1(C)Cc2c(sc3nc(SCC(=O)O)[nH]c(=O)c23)CO1 (centres undefined),549,-14.6% (inactive),-5% (inactive),114,-41% (inactive),104,-0.391 (inactive),-1.8e-05 (inactive),0.00549 (inactive),inactive,1.92% (inactive),7.26% (inactive)
